Data reported in ChEMBL document CHEMBL1641489, “Syntheses, structures and antibiotic activities of LpxC inhibitors based on the diacetylene scaffold” (Bioorg Med Chem, 2011).
≈ marks a conversion by molar mass, not a printed value.

Assays:
Escherichia coli [1] = experiment: Antibacterial activity against Escherichia coli W3110PA replaced with Pseudomonas aeruginosa lpxC gene by NCCLS assay; type: functional
Procedure, shortened: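 MIC by the NCCLS protocol in LB medium with 5% DMSO. Strain: W3110 with chromosomal lpxC swapped for P. aeruginosa lpxC. The swap was made by λ-red recombination in DY330 and moved into W3110 by P1vir transduction, selecting on LB/agar with 15 μg/mL L-161,240 and 10 mM sodium citrate.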

Escherichia coli [2] = experiment: Antibacterial activity against Escherichia coli W3110RL replaced with Rhizobium leguminosarum lpxC gene by NCCLS assay; type: functional
Procedure, shortened: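 MIC by the NCCLS protocol in LB medium with 5% DMSO. Strain: E. coli with native lpxC replaced by the R. leguminosarum gene.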

[3] = target: T1, UDP-3-O-acyl-N-acetylglucosamine deacetylase (Escherichia coli K-12, UniProt P0A725); experiment: Inhibition of Escherichia coli LpxC
T1 sequence (P0A725 whole entry): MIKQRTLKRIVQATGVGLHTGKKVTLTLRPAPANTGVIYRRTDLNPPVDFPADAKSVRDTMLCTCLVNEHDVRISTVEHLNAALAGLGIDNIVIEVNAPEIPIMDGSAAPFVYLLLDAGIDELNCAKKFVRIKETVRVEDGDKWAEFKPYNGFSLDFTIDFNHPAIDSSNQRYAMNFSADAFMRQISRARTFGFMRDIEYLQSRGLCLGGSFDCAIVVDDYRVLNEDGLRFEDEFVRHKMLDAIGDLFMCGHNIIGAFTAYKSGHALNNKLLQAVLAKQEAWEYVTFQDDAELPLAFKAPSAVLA

Pseudomonas aeruginosa = experiment: Antibacterial activity against Pseudomonas aeruginosa PAO1 by NCCLS assay; type: functional
Procedure, shortened: (§1)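 Broth microdilution MIC per NCCLS protocol, adapted to 96-well format in LB medium containing 5% DMSO; MIC taken as lowest concentration inhibiting bacterial growth.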

Escherichia coli [4] = experiment: Antibacterial activity against Escherichia coli W3110 by NCCLS assay; type: functional; procedure, shortened: as §1

| SMILES | MIC (Escherichia coli [1]) | MIC (Escherichia coli [2]) | Ki ([3]; read-out: Ki) | Ki ([3]; read-out: Ki(app)) | MIC (Pseudomonas aeruginosa) | MIC (Escherichia coli [4]) |
| --- | --- | --- | --- | --- | --- | --- |
| C[C@@H](O)[C@H](NC(=O)c1ccc(C#CC#Cc2ccccc2)cc1)C(=O)NO | 0.7 µg/mL (≈ 1.93 µM) | 6.3 µg/mL (≈ 17.4 µM) | 0.18 nM | 0.55 nM | 0.7 µg/mL (≈ 1.93 µM) | 0.05 µg/mL (≈ 0.138 µM) |
| C[C@@H](O)[C@H](NC(=O)c1ccc(C#CC#Cc2ccc(N)cc2)cc1)C(=O)NO | 0.5 µg/mL (≈ 1.32 µM) | 3.9 µg/mL (≈ 10.3 µM) |  |  | 0.5 µg/mL (≈ 1.32 µM) | 0.03 µg/mL (≈ 0.0795 µM) |
| C[C@@H](O)[C@H](NC(=O)c1ccc(C#CC#Cc2cccc(N)c2)cc1)C(=O)NO | 1.3 µg/mL (≈ 3.44 µM) | 6.3 µg/mL (≈ 16.7 µM) |  |  | 1.3 µg/mL (≈ 3.44 µM) | 0.06 µg/mL (≈ 0.159 µM) |
| C[C@@H](O)[C@H](NC(=O)c1ccc(C#CC#Cc2ccccc2N)cc1)C(=O)NO | 8.3 µg/mL (≈ 22 µM) | > 25 µg/mL |  |  | 12.5 µg/mL (≈ 33.1 µM) | 0.5 µg/mL (≈ 1.32 µM) |
| C[C@H](O)[C@H](NC(=O)c1ccc(C#CC#Cc2ccc(N)cc2)cc1)C(=O)NO | 0.8 µg/mL (≈ 2.12 µM) | 12.5 µg/mL (≈ 33.1 µM) |  |  | 0.9 µg/mL (≈ 2.38 µM) | 0.07 µg/mL (≈ 0.185 µM) |
| C[C@@H](O)[C@@H](NC(=O)c1ccc(C#CC#Cc2ccc(N)cc2)cc1)C(=O)NO | > 25 µg/mL | > 25 µg/mL |  |  | > 25 µg/mL | 6.3 µg/mL (≈ 16.7 µM) |
| C[C@H](O)[C@@H](NC(=O)c1ccc(C#CC#Cc2ccc(N)cc2)cc1)C(=O)NO | > 25 µg/mL | > 25 µg/mL |  |  | > 25 µg/mL | 3.1 µg/mL (≈ 8.21 µM) |
| C[C@@H](O)[C@H](NC(=O)c1ccc(C#Cc2ccc(CN3CCOCC3)cc2)cc1)C(=O)NO | 1.3 µg/mL (≈ 2.97 µM) | 125 µg/mL (≈ 286 µM) |  |  | 1.6 µg/mL (≈ 3.66 µM) | 0.2 µg/mL (≈ 0.457 µM) |
